Assay [1] relates to Enterobacter cloacae. The experiment in a line: Antimicrobial activity against aac(6')-Ib-cr-negative Enterobacter cloacae GZ51T harboring qnrA gene by agar dilution method in presence of Tazobactam. The format is functional. A digest of the protocol: (§1)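 MICs were determined by the CLSI agar dilution method (M7-A7) and interpreted against CLSI M100-S17 breakpoints.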
For orientation: Agar dilution tests growth on a series of plates holding different concentrations.

In assay [2] the test system is Enterobacter cloacae. As to the kind of experiment: Antimicrobial activity against aac(6')-Ib-cr-negative Enterobacter cloacae GZ51 harboring qnrA gene by agar dilution method in presence of Tazobactam. The format is functional. A digest of the protocol:
as §1

Assay [3] concerns Klebsiella pneumoniae. As to the kind of experiment: Antimicrobial activity against aac(6')-Ib-cr-negative Klebsiella pneumoniae SY22T harboring qnrS gene by agar dilution method in presence of Tazobactam. It counts as functional. A digest of the protocol: as §1
Assay [4] has as its system Citrobacter freundii. As to the kind of experiment: Antimicrobial activity against aac(6')-Ib-cr-negative Citrobacter freundii JN64T harboring qnrA gene by agar dilution method in presence of Tazobactam. It counts as functional. A digest of the protocol:
as §1

In assay [5] the test system is Citrobacter freundii. The experiment in a line: Antimicrobial activity against aac(6')-Ib-cr-positive Citrobacter freundii TJ15T harboring wild-type GyrA, ParC, GyrB genes by agar dilution method in presence of Tazobactam. The format is functional. A digest of the protocol:
as §1

Assay [6] relates to Escherichia coli. As to the kind of experiment: Antimicrobial activity against aac(6')-Ib-cr-negative Escherichia coli PU12 harboring GyrA S83L mutant, wild-type GyrB, ParC and qnrS genes by agar dilution method in presence of Tazobactam. It counts as functional. A digest of the protocol:
(§2)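 MICs measured by CLSI agar dilution (M7-A7) and interpreted against CLSI M100-S17 breakpoints. Strains were clinical Enterobacteriaceae isolates or the azide-resistant E. coli J53 recipient.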

The test system of assay [7] is Enterobacter cloacae. As to the kind of experiment: Antimicrobial activity against aac(6')-Ib-cr-negative Enterobacter cloacae GZ47T harboring qnrB gene by agar dilution method in presence of Tazobactam. The format is functional. A digest of the protocol:
as §1

Assay [8] deals with Klebsiella pneumoniae. As to the kind of experiment: Antimicrobial activity against aac(6')-Ib-cr-positive Klebsiella pneumoniae WH99T harboring qnrB gene by agar dilution method in presence of Tazobactam. The format is functional. A digest of the protocol: (§3)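 Transconjugants were made by conjugating a qnr/aac(6')-Ib-cr donor with azide-resistant E. coli J53. Selection used Trypticase soy agar with sodium azide 150 µg/ml and sulfamethoxazole 180 µg/ml. […] MICs were read by CLSI agar dilution (M7-A7) and interpreted per M100-S17.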

In assay [9] the test system is Enterobacter cloacae. The experiment in a line: Antimicrobial activity against aac(6')-Ib-cr-negative Enterobacter cloacae SH39T harboring qnrA gene by agar dilution method in presence of clavulanic acid. The format is functional. A digest of the protocol: (§4)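 Transconjugants came from conjugation of qnr and/or aac(6')-Ib-cr-carrying donors with azide-resistant E. coli J53. […] MICs were determined by CLSI agar dilution (M7-A7) and interpreted by M100-S17.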

Assay [10] deals with Klebsiella pneumoniae. As to the kind of experiment: Antimicrobial activity against aac(6')-Ib-cr-positive Klebsiella pneumoniae JN41 harboring GyrA S83I, ParC S80I mutant, wild-type GyrB and qnrB genes by agar dilution method. The format is functional. A digest of the protocol:
(§5)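 MICs were determined on clinical isolates by CLSI agar dilution (M7-A7) and interpreted against CLSI M100-S17 breakpoints.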

Assay [11] concerns Enterobacter cloacae. The experiment in a line: Antimicrobial activity against aac(6')-Ib-cr-positive Enterobacter cloacae FJ63 harboring GyrA S83I, GyrA D87A, ParC S80I mutant, wild-type GyrB and qnrS genes by agar dilution method in presence of clavulanic acid. It counts as functional. A digest of the protocol:
as §1

The subject of assay [12] is Citrobacter freundii. The experiment in a line: Antimicrobial activity against aac(6')-Ib-cr-negative Citrobacter freundii JN64 harboring GyrA T83I, wild-type ParC, GyrB and qnrA genes by agar dilution method in presence of clavulanic acid. It counts as functional. A digest of the protocol: as §1
Assay [13] relates to Klebsiella pneumoniae. The experiment in a line: Antimicrobial activity against aac(6')-Ib-cr-positive Klebsiella pneumoniae GZ40T harboring qnrB gene by agar dilution method in presence of clavulanic acid. It counts as functional. A digest of the protocol:
as §4

In assay [14] the test system is Klebsiella pneumoniae. As to the kind of experiment: Antimicrobial activity against aac(6')-Ib-cr-positive Klebsiella pneumoniae WH99T harboring qnrB gene by agar dilution method. The format is functional. A digest of the protocol: as §3
Assay [15] deals with Enterobacter cloacae. As to the kind of experiment: Antimicrobial activity against aac(6')-Ib-cr-negative Enterobacter cloacae WH42T harboring qnrA gene by agar dilution method in presence of clavulanic acid. The format is functional. A digest of the protocol: as §4
Assay [16] has as its system Citrobacter freundii. As to the kind of experiment: Antimicrobial activity against aac(6')-Ib-cr-negative Citrobacter freundii JN64T harboring qnrA gene by agar dilution method. It counts as functional. A digest of the protocol:
as §1

For assay [17], the system named is Klebsiella pneumoniae. As to the kind of experiment: Antimicrobial activity against aac(6')-Ib-cr-positive Klebsiella pneumoniae JN132 harboring GyrA S83I, ParC S80I mutant, wild-type GyrB and qnrB genes by agar dilution method. It counts as functional. A digest of the protocol:
as §5

For assay [18], the system named is Citrobacter freundii. The experiment in a line: Antimicrobial activity against aac(6')-Ib-cr-negative Citrobacter freundii JN64 harboring GyrA T83I, wild-type ParC, GyrB and qnrA genes by agar dilution method. It counts as functional. A digest of the protocol: as §1
Assay [19] deals with Klebsiella pneumoniae. As to the kind of experiment: Antimicrobial activity against aac(6')-Ib-cr-negative Klebsiella pneumoniae SY22 harboring GyrA S83I, ParC S80I mutant, wild-type GyrB and qnrS genes by agar dilution method. The format is functional. A digest of the protocol: as §1
Assay [20] has as its system Enterobacter cloacae. As to the kind of experiment: Antimicrobial activity against aac(6')-Ib-cr-positive Enterobacter cloacae FJ63 harboring GyrA S83I, GyrA D87A, ParC S80I mutant, wild-type GyrB and qnrS genes by agar dilution method. It counts as functional.
The subject of assay [21] is Escherichia coli. The experiment in a line: Antimicrobial activity against aac(6')-Ib-cr-positive Escherichia coli FJ3T harboring wild-type GyrA, ParC, GyrB and qnrB genes by agar dilution method in presence of clavulanic acid. It counts as functional. A digest of the protocol:
as §4

Assay [22] concerns Enterobacter cloacae. As to the kind of experiment: Antimicrobial activity against aac(6')-Ib-cr-negative Enterobacter cloacae GZ47T harboring qnrB gene by agar dilution method. It counts as functional.
For assay [23], the system named is Enterobacter cloacae. As to the kind of experiment: Antimicrobial activity against aac(6')-Ib-cr-negative Enterobacter cloacae SH39T harboring qnrA gene by agar dilution method. It counts as functional.
Assay [24] deals with Citrobacter freundii. The experiment in a line: Antimicrobial activity against aac(6')-Ib-cr-positive Citrobacter freundii JS33T harboring qnrA gene by agar dilution method. It counts as functional. A digest of the protocol:
as §1

For assay [25], the system named is Enterobacter cloacae. The experiment in a line: Antimicrobial activity against aac(6')-Ib-cr-negative Enterobacter cloacae FJ61T harboring qnrS gene by agar dilution method. It counts as functional.
Assay [26] deals with Klebsiella pneumoniae. The experiment in a line: Antimicrobial activity against aac(6')-Ib-cr-positive Klebsiella pneumoniae WH99 harboring wild-type GyrA, ParC, GyrB and qnrB genes by agar dilution method. The format is functional. A digest of the protocol: as §5
The test system of assay [27] is Escherichia coli. As to the kind of experiment: Antimicrobial activity against Escherichia coli J53 harboring wild-type GyrA, ParC, GyrB genes by agar dilution method.
Assay [28] deals with Klebsiella pneumoniae. The experiment in a line: Antimicrobial activity against aac(6')-Ib-cr-positive Klebsiella pneumoniae JN132T harboring qnrB gene by agar dilution method. It counts as functional. A digest of the protocol: as §3
For assay [29], the system named is Enterobacter cloacae. The experiment in a line: Antimicrobial activity against aac(6')-Ib-cr-negative Enterobacter cloacae GZ51T harboring qnrA gene by agar dilution method. It counts as functional.
For assay [30], the system named is Klebsiella pneumoniae. The experiment in a line: Antimicrobial activity against aac(6')-Ib-cr-positive Klebsiella pneumoniae GZ40 harboring GyrA S83I, ParC S80I mutant, wild-type GyrB and qnrB genes by agar dilution method in presence of clavulanic acid. The format is functional. A digest of the protocol: as §2
Assay [31] has as its system Escherichia coli. The experiment in a line: Antimicrobial activity against aac(6')-Ib-cr-positive Escherichia coli FJ3T harboring wild-type GyrA, ParC, GyrB and qnrB genes by agar dilution method.
The test system of assay [32] is Klebsiella pneumoniae. The experiment in a line: Antimicrobial activity against aac(6')-Ib-cr-positive Klebsiella pneumoniae JN132 harboring GyrA S83I, ParC S80I mutant, wild-type GyrB and qnrB genes by agar dilution method in presence of clavulanic acid. The format is functional. A digest of the protocol:
as §2

Assay [33] relates to Enterobacter cloacae. As to the kind of experiment: Antimicrobial activity against aac(6')-Ib-cr-negative Enterobacter cloacae SH39 harboring GyrA S83I, ParC S80I mutant, wild-type GyrB and qnrA genes by agar dilution method. The format is functional.

The MIC is the least concentration at which growth counts as inhibited.

In brackets after ≈: the same amount, converted by molar mass.

As to `CCN1CCN(C(=O)N[C@@H](C(=O)N[C@@H]2C(=O)N3[C@@H]2SC(C)(C)[C@@H]3C(=O)O)c2ccccc2)C(=O)C1=O` [PIPERACILLIN], the MIC with Enterobacter cloacae [1] stood at 2 µg/mL; in the assay with Enterobacter cloacae [2], 2 µg/mL; with Klebsiella pneumoniae [3] it was 1 µg/mL; in the assay on Citrobacter freundii [4] it was 4 µg/mL; in the assay with Citrobacter freundii [5], 1 µg/mL; with Escherichia coli [6], 1 µg/mL. For the same molecule, the MIC in the assay on Enterobacter cloacae [7] and with Klebsiella pneumoniae [8] was 2 µg/mL in each case.

For the molecule `CO/N=C(\C(=O)N[C@@H]1C(=O)N2C(C(=O)O)=C(COC(C)=O)CS[C@H]12)c1csc(N)n1` [CEFOTAXIME], the MIC in the assay on Enterobacter cloacae [9] was 0.032 µg/mL; in the assay on Klebsiella pneumoniae [10], 32 µg/mL (≈ 70.3 µM); with Enterobacter cloacae [11], 1 µg/mL; in the assay on Citrobacter freundii [12] it was 128 µg/mL; in the assay with Klebsiella pneumoniae [13], 0.032 µg/mL; against Klebsiella pneumoniae [14], 16 µg/mL (≈ 35.1 µM). In addition, the MIC with Enterobacter cloacae [15] was 0.032 µg/mL; against Citrobacter freundii [16], 16 µg/mL (≈ 35.1 µM); in the assay on Klebsiella pneumoniae [17] it was 32 µg/mL (≈ 70.3 µM); in the assay on Citrobacter freundii [18] it was 256 µg/mL (≈ 562 µM); against Klebsiella pneumoniae [19], 2 µg/mL (≈ 4.39 µM); in the assay on Enterobacter cloacae [20], more than 256 µg/mL. For the same molecule, the minimal inhibitory concentration (MIC) with Escherichia coli [21] came out at 0.032 µg/mL; with Enterobacter cloacae [22], 0.25 µg/mL (≈ 0.549 µM); against Enterobacter cloacae [23], 0.032 µg/mL (≈ 0.0703 µM); in the assay with Citrobacter freundii [24], 0.125 µg/mL (≈ 0.274 µM); in the assay with Enterobacter cloacae [25], 0.032 µg/mL (≈ 0.0703 µM); against Klebsiella pneumoniae [26] it was 32 µg/mL (≈ 70.3 µM). Further, the MIC in the assay with Escherichia coli [27] was found to be 0.032 µg/mL (≈ 0.0703 µM); against Klebsiella pneumoniae [28] it was 32 µg/mL (≈ 70.3 µM); in the assay with Enterobacter cloacae [29], 32 µg/mL (≈ 70.3 µM); in the assay with Klebsiella pneumoniae [30], 0.5 µg/mL; in the assay on Escherichia coli [31], 64 µg/mL (≈ 141 µM); in the assay with Klebsiella pneumoniae [32] it was 1 µg/mL. The MIC in the assay with Enterobacter cloacae [33] is 4 µg/mL (≈ 8.78 µM).
